Laboratory results: ChEMBL document CHEMBL1147663, “Structure-activity relationships of bifunctional peptides based on overlapping pharmacophores at opioid and cholecystokinin receptors” (J Med Chem, 2006)
pEC50, pIC50, pKi: −log10 of the molar value. The source made the active and inactive calls. The calls are words filed in the database; no cut-off is given here.

Tests used:
[1] = target: Mu-type opioid receptor (Rattus norvegicus) (UniProt P33535); experiment: (§1) Activity against [35S]GTP-gamma-S binding to rat mu opioid receptor expressed in HN9.10 cells; format: functional, cell-based
Sequence of Mu-type opioid receptor (Rattus norvegicus) (P33535 whole entry): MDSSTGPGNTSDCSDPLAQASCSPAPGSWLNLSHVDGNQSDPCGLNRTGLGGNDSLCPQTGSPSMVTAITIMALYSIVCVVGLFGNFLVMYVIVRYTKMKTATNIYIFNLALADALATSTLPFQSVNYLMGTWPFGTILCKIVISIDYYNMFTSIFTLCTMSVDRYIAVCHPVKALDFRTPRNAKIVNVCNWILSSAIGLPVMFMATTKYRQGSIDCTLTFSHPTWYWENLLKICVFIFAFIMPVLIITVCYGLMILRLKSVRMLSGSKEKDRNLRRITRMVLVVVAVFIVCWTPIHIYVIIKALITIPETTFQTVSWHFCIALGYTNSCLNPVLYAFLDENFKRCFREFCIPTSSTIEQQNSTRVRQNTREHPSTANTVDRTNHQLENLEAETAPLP
Summary of the method: (§2)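 Membranes (10 μg) from HN9.10 cells stably expressing hDOR or rMOR; various drug concentrations in duplicate or triplicate, 90 min at 30 °C in HEPES pH 7.4 with GDP, MgCl2, NaCl, 0.1 nM [35S]GTPγS; filtration, scintillation counting.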

Mu-type opioid receptor [2] = target: T1, Mu-type opioid receptor (Rattus norvegicus, UniProt P33535); experiment: as §1; format: functional, cell-based; summary of the method: as §2
T1 sequence (P33535 whole entry): as above

[3] = target: Delta-type opioid receptor (Mus musculus, UniProt P32300); experiment: Agonist activity at delta opioid receptor assessed as inhibition of electrically stimulated ICR mouse vas deferens contraction; format: functional, tissue-based
Sequence of Delta-type opioid receptor (Mus musculus, UniProt P32300) (P32300 whole entry): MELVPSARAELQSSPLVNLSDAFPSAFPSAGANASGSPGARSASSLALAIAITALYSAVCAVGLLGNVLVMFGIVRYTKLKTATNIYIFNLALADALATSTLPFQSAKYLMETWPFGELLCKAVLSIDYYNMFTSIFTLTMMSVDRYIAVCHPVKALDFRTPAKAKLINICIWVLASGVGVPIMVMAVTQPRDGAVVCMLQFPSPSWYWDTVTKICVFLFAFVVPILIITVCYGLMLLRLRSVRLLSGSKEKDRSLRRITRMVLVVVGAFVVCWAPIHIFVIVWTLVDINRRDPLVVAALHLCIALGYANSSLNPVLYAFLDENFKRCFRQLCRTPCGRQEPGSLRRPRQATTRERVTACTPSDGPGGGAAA
Summary of the method: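 Vas deferens from male ICR mice, in 20 mL baths at 0.5 g tension, Mg-free oxygenated Krebs, 37 °C; electrical stimulation 0.1 Hz, 2.0 ms pulses, supramaximal voltage. Cumulative addition to maximal inhibition; integrity checked with 10 nM DPDPE. IC50 by Hill-equation nonlinear least-squares fit, at least four tissues.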

[4] = target: T2, Gastrin/cholecystokinin type B receptor (Homo sapiens, UniProt P32239); experiment: Displacement of [125I]CCK-8(SO3) from human CCK2 receptor expressed in HEK293 cells; format: cell-based
T2 sequence (P32239 whole entry): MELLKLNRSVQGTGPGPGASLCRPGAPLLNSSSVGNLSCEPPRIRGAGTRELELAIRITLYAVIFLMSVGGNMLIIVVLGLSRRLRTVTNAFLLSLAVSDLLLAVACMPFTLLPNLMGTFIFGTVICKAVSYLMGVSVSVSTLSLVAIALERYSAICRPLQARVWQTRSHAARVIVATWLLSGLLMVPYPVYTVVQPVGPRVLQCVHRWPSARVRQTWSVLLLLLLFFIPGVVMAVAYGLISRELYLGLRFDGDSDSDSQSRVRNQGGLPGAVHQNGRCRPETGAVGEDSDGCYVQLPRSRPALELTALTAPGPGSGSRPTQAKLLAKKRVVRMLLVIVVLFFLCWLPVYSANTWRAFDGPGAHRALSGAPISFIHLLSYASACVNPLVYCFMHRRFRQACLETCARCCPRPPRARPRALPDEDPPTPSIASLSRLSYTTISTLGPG

[5] = target: T3, Cholecystokinin receptor type A (Homo sapiens, UniProt P32238); experiment: Displacement of [125I]CCK-8(SO3) from human CCK1 receptor expressed in HEK293 cells; format: cell-based
T3 sequence (P32238 whole entry): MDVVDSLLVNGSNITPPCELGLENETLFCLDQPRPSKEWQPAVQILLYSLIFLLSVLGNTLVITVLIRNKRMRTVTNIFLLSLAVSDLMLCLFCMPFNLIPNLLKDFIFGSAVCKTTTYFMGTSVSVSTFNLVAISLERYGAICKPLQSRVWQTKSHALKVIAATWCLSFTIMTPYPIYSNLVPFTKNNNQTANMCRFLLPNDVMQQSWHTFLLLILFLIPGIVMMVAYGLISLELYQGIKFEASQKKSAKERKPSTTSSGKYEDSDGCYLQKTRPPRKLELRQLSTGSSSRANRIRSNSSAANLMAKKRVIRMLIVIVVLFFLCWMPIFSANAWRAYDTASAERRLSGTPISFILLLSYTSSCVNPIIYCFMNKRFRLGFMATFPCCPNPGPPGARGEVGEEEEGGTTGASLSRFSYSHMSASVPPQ

[6] = target: T2, Gastrin/cholecystokinin type B receptor; experiment: Antagonist activity at CCK2 receptor expressed in HEK293 cells assessed as accumulation of [3H]inositol phosphates by PI assay; format: functional, cell-based
[7] = target: T4, Delta-type opioid receptor (Homo sapiens, UniProt P41143); experiment: Activity against [35S]GTP-gamma-S binding to human delta opioid receptor expressed in HN9.10 cells; format: functional, cell-based; summary of the method: as §2
T4 sequence (P41143 whole entry): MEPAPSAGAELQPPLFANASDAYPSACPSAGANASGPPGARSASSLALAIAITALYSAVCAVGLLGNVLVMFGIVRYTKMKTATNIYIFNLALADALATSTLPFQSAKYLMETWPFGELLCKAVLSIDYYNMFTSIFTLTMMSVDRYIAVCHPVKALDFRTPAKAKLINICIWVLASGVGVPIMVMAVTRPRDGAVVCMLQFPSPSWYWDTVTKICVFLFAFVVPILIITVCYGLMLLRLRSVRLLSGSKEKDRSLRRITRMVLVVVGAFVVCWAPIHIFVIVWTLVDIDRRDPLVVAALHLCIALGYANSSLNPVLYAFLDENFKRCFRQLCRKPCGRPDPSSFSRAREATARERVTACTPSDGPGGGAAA

Mu-type opioid receptor [8] = target: Mu-type opioid receptor (Cavia porcellus, UniProt P97266); experiment: Agonist activity at mu opioid receptor assessed as inhibition of electrically stimulated Hartley guinea pig ileum contraction; format: functional, tissue-based
Sequence of Mu-type opioid receptor (Cavia porcellus, UniProt P97266) (P97266 whole entry): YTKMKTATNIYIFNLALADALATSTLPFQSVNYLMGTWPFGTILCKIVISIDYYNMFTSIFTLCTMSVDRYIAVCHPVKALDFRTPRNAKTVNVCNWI
Summary of the method: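 Longitudinal muscle–myenteric plexus strips from male Hartley guinea pig ileum, 1 g tension, oxygenated Krebs at 37 °C; 0.1 Hz, 0.4 ms supramaximal stimulation. […] Integrity checked with 10 nM PL-017. Hill-equation fit, at least four tissues.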

[9] = target: T4, Delta-type opioid receptor; experiment: Displacement of [3H]DPDPE from human delta opioid receptor expressed in HN9.10 cells; format: cell-based
Summary of the method: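 HN9.10 cell membranes (50 μg) expressing hDOR, 10 test concentrations with 1.0 nM [3H]DPDPE in 50 mM Tris pH 7.4 with peptidase inhibitors and BSA, 3 h at 25 °C, duplicates; filtration, scintillation counting. Nonspecific with 10 μM naloxone. Ki by Cheng–Prusoff.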

Mu-type opioid receptor [10] = target: T1, Mu-type opioid receptor; experiment: Displacement of [3H]DAMGO from rat mu opioid receptor expressed in HN9.10 cells; format: cell-based
Summary of the method: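 HN9.10 cell membranes (50 μg) expressing rMOR, 10 test concentrations with 1.0 nM [3H]DAMGO in 50 mM Tris pH 7.4 with peptidase inhibitors and BSA, 3 h at 25 °C, duplicates; filtration, scintillation counting. Nonspecific with 10 μM naloxone. Ki by Cheng–Prusoff.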

[11] = target: T5, Cholecystokinin receptor type A (Homo sapiens) (UniProt P32238); settings: HEK293
T5 sequence (whole entry): T3 sequence (P32238 whole entry)

Row | SMILES | Emax [1] | pEC50 (Mu-type opioid receptor [2]) | pIC50 [3] | pIC50 [4] | pKi [4] | pIC50 [5] | pKi [5] | pEC50 [6] | pEC50 [7] | Emax [7] | pIC50 (Mu-type opioid receptor [8]) | pIC50 [9] | pKi [9] | pIC50 (Mu-type opioid receptor [10]) | pKi (Mu-type opioid receptor [10]) | Log EC50 [11]
1 | CCCC[C@H](NC(=O)[C@H](Cc1c[nH]c2ccccc12)NC(=O)CNC(=O)[C@@H](C)NC(=O)[C@@H](N)Cc1ccc(O)cc1)C(=O)N[C@@H](CC(=O)O)C(=O)N[C@@H](Cc1ccccc1)C(N)=O | 86% | 7.92 | 7.35 | 6.84 | 6.82 | 5.24 | 5.24 | 8.10 | 8.23 | 74% | 6.80 | 9.28 | 9.66 | 7.74 | 8.11 | 
2 | CCCC[C@@H](C(=O)N[C@@H](CC(=O)O)C(=O)N[C@@H](Cc1ccccc1)C(N)=O)N(C)C(=O)[C@H](Cc1c[nH]c2ccccc12)NC(=O)CNC(=O)[C@@H](Cc1ccccc1)NC(=O)[C@@H](N)Cc1ccc(O)cc1 | 300% | 7.66 | 7.19 | 7.82 | 7.82 | 5.44 | 5.44 | 7.80 | 8.60 | 84% | 7.00 | 7.73 | 9.00 | 6.61 | 7.00 | 
3 | CCCC[C@@H](C(=O)N[C@@H](CC(=O)O)C(=O)N[C@@H](Cc1ccccc1)C(N)=O)N(C)C(=O)[C@H](Cc1c[nH]c2ccccc12)NC(=O)CNC(=O)[C@@H](C)NC(=O)[C@@H](N)Cc1ccc(O)cc1 | 73% | 7.74 | 7.18 | 8.79 | 8.80 | 5.29 | 5.29 | 8.34 | 6.92 | 270% | 6.33 | 8.28 | 8.66 | 7.05 | 7.41 | 
4 | CCCC[C@H](NC(=O)[C@@H](Cc1c[nH]c2ccccc12)NC(=O)CNC(=O)[C@@H](C)NC(=O)[C@@H](N)Cc1ccc(O)cc1)C(=O)N[C@@H](CC(=O)O)C(=O)N[C@@H](Cc1ccccc1)C(N)=O | 110% | 6.46 | 5.89 | 5.57 | 5.57 | 5.19 | 5.19 | 6.48 | 6.89 | 91% | 5.64 | 5.70 | 6.07 | 5.89 | 6.23 | 
5 | CCCC[C@@H](NC(=O)[C@@H](N)Cc1ccc(O)cc1)C(=O)NCC(=O)N[C@@H](Cc1c[nH]c2ccccc12)C(=O)N(C)[C@@H](CCCC)C(=O)N[C@@H](CC(=O)O)C(=O)N[C@@H](Cc1ccccc1)C(N)=O | 70% | 6.96 | 8.05 | 8.42 | 8.42 |  |  | 7.72 | 7.82 | 150% | 7.32 | 8.33 | 8.70 | 7.23 | 7.60 | 
6 | CCCC[C@@H](C(=O)N[C@@H](CC(=O)O)C(=O)N[C@@H](Cc1ccccc1)C(N)=O)N(C)C(=O)[C@@H](Cc1c[nH]c2ccccc12)NC(=O)CNC(=O)[C@@H](C)NC(=O)[C@@H](N)Cc1ccc(O)cc1 | 44% | 7.42 | 7.20 | 8.81 | 8.82 | 6.50 | 6.49 | 8.18 | 7.64 | 56% | 6.82 | 8.46 | 8.82 | 7.30 | 7.66 | 
7 | CCCC[C@@H](C(=O)N[C@@H](CC(=O)O)C(=O)N[C@@H](Cc1ccccc1)C(N)=O)N(C)C(=O)[C@@H](Cc1c[nH]c2ccccc12)NC(=O)CNC(=O)[C@@H](Cc1ccccc1)NC(=O)[C@@H](N)Cc1ccc(O)cc1 | 50% |  | 7.62 | 8.96 | 8.96 | 5.96 | 5.96 | 8.55 | 7.54 | 14% | 7.15 | 9.00 | 9.38 | 7.86 | 8.23 | inactive
8 | CCCC[C@H](NC(=O)[C@@H](Cc1c[nH]c2ccccc12)NC(=O)CNC(=O)[C@@H](Cc1ccccc1)NC(=O)[C@@H](N)Cc1ccc(O)cc1)C(=O)N[C@@H](CC(=O)O)C(=O)N[C@@H](Cc1ccccc1)C(N)=O | 160% | 7.35 | 6.77 | 5.76 | 5.77 | 5.71 | 5.70 |  | 6.89 | 170% | 5.57 | 6.40 | 6.77 | 6.15 | 6.52 | 
9 | CCCC[C@@H](C(=O)N[C@@H](CC(=O)O)C(=O)N[C@@H](Cc1ccccc1)C(N)=O)N(C)C(=O)[C@H](Cc1c[nH]c2ccccc12)NC(=O)CNC(=O)[C@@H](Cc1ccccc1)NC(=O)[C@H](Cc1ccc(O)cc1)NC(=O)[C@@H](N)CC(=O)O | 91% | 7.09 |  |  |  | 5.50 | 5.49 |  | 6.96 | 80% |  | 6.26 | 6.60 | 4.94 | 5.28 | inactive
